According to ChEMBL document CHEMBL4339218, “Discovering New Casein Kinase 1d Inhibitors with an Innovative Molecular Dynamics Enabled Virtual Screening Workflow” (ACS Med Chem Lett, 2019):

Assays:
[1] = target: T1, Casein kinase I isoform delta (Homo sapiens, UniProt P48730); test: Inhibition of CSNK1D (unknown origin) using CSNK1D/Ser/Thr 11 peptide incubated for 1 hr by FRET based Z'-LYTE assay
In short: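 Full dose–response curve used for IC50. Duplicates, averaged with SD. Protease development reagent B (1:16) then added. Phosphorylation taken from the donor coumarin/acceptor fluorescein emission ratio at 400 nm excitation.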
Target sequence in this assay (P48730 whole entry, canonical isoform): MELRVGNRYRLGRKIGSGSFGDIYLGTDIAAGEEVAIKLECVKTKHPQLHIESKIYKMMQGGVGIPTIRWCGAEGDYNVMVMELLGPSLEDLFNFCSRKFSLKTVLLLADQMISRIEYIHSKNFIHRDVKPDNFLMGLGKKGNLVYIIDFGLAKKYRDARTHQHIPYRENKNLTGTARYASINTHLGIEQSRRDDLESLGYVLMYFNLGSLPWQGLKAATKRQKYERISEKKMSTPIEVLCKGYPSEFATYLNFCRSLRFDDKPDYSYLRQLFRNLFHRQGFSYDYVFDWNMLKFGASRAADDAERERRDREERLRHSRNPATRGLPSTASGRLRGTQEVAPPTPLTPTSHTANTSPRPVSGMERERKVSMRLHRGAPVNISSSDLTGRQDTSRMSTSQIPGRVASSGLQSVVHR

[2] = target: T1, Casein kinase I isoform delta; test: Inhibition of CSNK1D (unknown origin) at 1 uM using CSNK1D/Ser/Thr 11 peptide incubated for 1 hr by FRET based Z'-LYTE assay relative to untreated control
In short: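 Single-point test at 1 μM ligand, in duplicate, reported as mean ± SD. Coupled-enzyme FRET readout in which a development protease cleaves only nonphosphorylated peptide. Development reagent B (1:16) then added. Coumarin/fluorescein emission ratio read after 400 nm excitation.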
Target sequence in this assay (P48730 whole entry, looked up, canonical isoform): as the sequence (P48730 whole entry, canonical isoform) above

| IC50 [1] | inhibition [2] | SMILES |
| --- | --- | --- |
| 134 nM | 99% | CN(C)Cc1n[nH]c(-c2ccc3[nH]nc(-c4cccc(C(=O)Nc5ccc(F)cc5)c4)c3c2)n1 |
| 354 nM | 80% | CNC(=O)c1ccc2[nH]nc(-c3cccc(C(=O)NCc4cccc5ccccc45)c3)c2c1 |
|  | 25% | O=C1CCCN1Cc1nnc(-c2ccc3[nH]nc(-c4ccc(F)cc4)c3c2)[nH]1 |
| 1030 nM | 66% | C[C@@H](NC(=O)c1ccc2[nH]nc(-c3cccc(NS(C)(=O)=O)c3)c2c1)c1ccccc1 |
|  | 92% | CNC(=O)c1ccc2[nH]nc(-c3cccc(C(=O)NCc4cnc(C)nc4N)c3)c2c1 |
|  | 57% | CNC(=O)c1ccc2[nH]nc(-c3cccc(C(=O)Nc4cc(-c5ccccn5)n[nH]4)c3)c2c1 |
| 848 nM | 53% | Fc1ccc(-c2n[nH]c3ccc(-c4n[nH]c(CN5CCCC5)n4)cc23)cc1 |
